The source made the active and inactive calls. No cut-off for these calls is given here.

The subject of data set [1] is Liver. The experiment in a line: Induction of ADP-stimulated respiration in rat liver mitochondria after 5 mins in presence of succinate. Format: functional. In short, it runs like this:
(§1)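 Glutamate/malate (10/5 mM) or succinate (5 mM) was the substrate, with compound 2.5–10 μM for 5 min (state 2). ADP was added (125 nmol glutamate/malate; 75 nmol succinate), then oligomycin 2 μg/mL, then FCCP 1 μM. RCR and ADP/O were calculated. Seven experiments.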

In data set [2] the test system is Liver. The experiment in a line: Induction of basal oxygen consumption under nonphosphorylative conditions in rat liver mitochondria after 5 mins in presence of glutamate/malate. The data set is classed as functional. The procedure, abridged: as §1
Data set [3] can be described thus: Antioxidant activity assessed as ABTS radical scavenging activity measured each minute for 15 mins by spectrophotometric analysis. The data set is classed as functional. In short, it runs like this: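 ABTS•+ generated from 7 mM ABTS plus potassium persulfate, held 16 h dark at room temperature, then diluted in ethanol to absorbance 0.72 ± 0.02. Ethanolic test solutions (10–500 μM) were added to radical solution in triplicate. Inhibition was taken against an ethanol blank (100% radical), and IC50 was read from dose–response curves.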

Data set [4] deals with Liver. The experiment in a line: Induction of basal respiration in rat liver mitochondria measured 5 mins after ADP phosphorylation in presence of glutamate/malate. The data set is classed as functional. The procedure, abridged:
as §1

Data set [5] can be described thus: Iron chelating activity in ammonium acetate buffer assessed as inhibition of [Fe(ferrozine)3]2+ formation at 100 uM at pH 6.7 measured after 10 mins by spectrophotometric analysis. The procedure, abridged: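 Ferrozine assay in ammonium acetate buffer pH 6.7. Compound (100 μM) plus ammonium iron(II) sulfate (20 μM) for 10 min, read at 562 nm. Ferrozine was added, incubated 10 min at 37 °C, and re-read at 562 nm. The first reading was subtracted, with a DMSO blank and EDTA = 100%. Three experiments.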

The subject of data set [6] is Liver. In words: Decrease in oxidative phosphorylation efficiency in rat liver mitochondria assessed as reduction in respiratory control ratio after 5 mins in presence of glutamate/malate. Format: functional. The procedure, abridged: as §1
Data set [7] concerns Liver. The experiment in a line: Drug uptake in rat liver intra-mitochondria at 1 uM in presence of succinate/valinomycin by TPP+-based electrode assay. Format: ADME, tissue-based. The procedure, abridged: (§2)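 TPP+-selective electrode with rat liver mitochondria (0.5 mg/mL) in 120 mM KCl, 10 mM HEPES pH 7.2, 1 mM EGTA at 37 °C with rotenone 1.5 μM. Five 1 μM additions calibrated the electrode, then succinate 10 mM was added, then valinomycin 0.2 μg/mL. The accumulation ratio assumed a matrix volume of ~0.5 μL/mg with a binding correction.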

The test system of data set [8] is Liver. In words: Increase in oligomycin-inhibited respiration in rat liver mitochondria after 5 mins in presence of glutamate/malate. The data set is classed as functional. The procedure, abridged:
as §1

Data set [9] in a line: Redox potential of compound in Ag/AgCl-NaCl containing phosphate buffer at 0.1 mM at pH 7.4 by cyclic voltammetric analysis. In short, it runs like this: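 Voltammetry used a glassy carbon working electrode, Pt counter and Ag/AgCl reference. Compound was at 0.1 mM final (10 mM ethanolic stock) in pH 7.4 potassium phosphate electrolyte.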
Data set [10] can be described thus: Lipophilicity of compound in Ag/AgCl-NaCl containing PET membrane assessed as tranfer potential at pH 7. The data set is classed as physicochemical. In short, it runs like this: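 Transfer across a liquid–liquid interface on a microporous PET membrane, with 1,6-dichlorohexane organic phase containing BTPPATPBCl. A gelled 2 mM BTPPACl + 2 mM NaCl reference was used, with 10 mM Tris-HCl pH 7.0 aqueous electrolyte.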

For data set [11], the system named is Liver. The experiment in a line: Antioxidant activity in rat liver mitochondria assessed as inhibition of FeSO4/H2O2-induced lipid peroxidation at 5 uM preincubated for 5 mins followed by FeSO4/H2O2 addition for 15 mins by TBARS-based fluorescence assay. The data set is classed as functional. In short, it runs like this: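 Rat liver mitochondria (2 mg protein/mL) in 100 mM KCl, 10 mM Tris-HCl pH 7.6 with glutamate/malate at 37 °C. After 5 min with compound (5 μM), 100 μM FeSO4/500 μM H2O2/5 mM ascorbate was added for 15 min. Butylated hydroxytoluene, perchloric acid and thiobarbituric acid were added, then heated 15 min at 100 °C. Read-out as % of control, three experiments.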

A short description of data set [12]: Antioxidant activity assessed as DPPH radical scavenging activity measured every minute for 45 mins. The data set is classed as functional. In short, it runs like this:
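DPPH• ethanolic solution diluted to absorbance 0.72 ± 0.02 at 515 nm. Ethanolic test solutions (50–500 μM) were added in triplicate and read at 515 nm. Inhibition was taken against an ethanol blank (100% radical), and IC50 was read from dose–response curves.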
(The DPPH test is a chemical assay of radical scavenging.)

The test system of data set [13] is Liver. In words: Drug uptake in rat liver extra-mitochondria at 1 uM in presence of succinate/valinomycin by TPP+-based electrode assay. Format: ADME, tissue-based. The procedure, abridged: as §2
The subject of data set [14] is Liver. In words: Induction of basal respiration in rat liver mitochondria measured 5 mins after ADP phosphorylation in presence of succinate. The data set is classed as functional. In short, it runs like this:
as §1

The nature of data set [15]: Antioxidant activity assessed as GO radical scavenging activity measured for 30 mins in absence of light. Format: functional. The procedure, abridged: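 Ethanolic GO• (5 mM stock) diluted to absorbance 1.00 ± 0.02 at 428 nm. Test solutions (5–75 μM in ethanol) were added in triplicate and read at 428 nm at room temperature. Inhibition was taken against an ethanol blank (100% radical).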

Data set [16] concerns Liver. In words: Decrease in oxidative phosphorylation efficiency in rat liver mitochondria assessed as reduction in coupling between ATP systhesis and oxygen consumption after 5 mins in presence of glutamate/malate. Format: functional. In short, it runs like this:
as §1

For data set [17], the system named is Liver. In words: Ratio of drug level in rat liver intra-mitochondria to extra-mitochondria at 1 uM in presence of succinate/valinomycin by TPP+-based electrode assay. Format: ADME, tissue-based. The procedure, abridged:
as §2

Data set [18] concerns Liver. In words: Induction of basal oxygen consumption under nonphosphorylative conditions in rat liver mitochondria after 5 mins in presence of succinate. Format: functional. In short, it runs like this: as §1
In data set [19] the test system is Liver. In words: Decrease in oxidative phosphorylation efficiency in rat liver mitochondria assessed as reduction in coupling between ATP systhesis and oxygen consumption after 5 mins in presence of succinate. Format: functional. In short, it runs like this:
as §1

Data set [20] has as its system Liver. The experiment in a line: Induction of ADP-stimulated respiration in rat liver mitochondria after 5 mins in presence of glutamate/malate. Format: functional. The procedure, abridged: as §1
The test system of data set [21] is Liver. In words: Increase in oligomycin-inhibited respiration in rat liver mitochondria after 5 mins in presence of succinate. The data set is classed as functional. The procedure, abridged:
as §1

Data set [22] relates to Liver. In words: Induction of membrane hyperpolarization in rat liver mitochondria assessed as change in repolarization potential at 2.5 uM. The data set is classed as functional. The procedure, abridged: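 Safranine (5 μM) fluorescence (ex 495/em 586 nm) at 25 °C. Rat liver mitochondria (0.5 mg/2 mL) were in 200 mM sucrose, 1 mM KH2PO4, 10 mM Tris pH 7.4, 10 μM EGTA with glutamate/malate or succinate, after 5 min with 2.5–10 μM. ADP 25 nmol depolarised, then FCCP 1 μM was added. A valinomycin calibration in K+-free medium was used, five experiments.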

Data set [23] relates to Liver. The experiment in a line: Antioxidant activity in rat liver mitochondria assessed as inhibition of ADP/FeSO4-induced lipid peroxidation at 5 uM preincubated for 5 mins followed by ADP/FeSO4 addition. Format: functional. The procedure, abridged:
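Rat liver mitochondria (2 mg) in 100 mM KCl, 10 mM Tris-HCl pH 7.6, with glutamate/malate (5/2.5 mM) at 37 °C. After 5 min with compound (5 μM), peroxidation was started with ADP/0.1 mM FeSO4. The lag phase of O2 consumption was measured by Clark electrode and expressed as % of control. Six experiments.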

The nature of data set [24]: Induction of mPTP in energized rat liver mitochondria at 2.5 to 10 uM after 5 mins in presence of succinate by spectrophotometric analysis.
A further data set is filed under the species Rattus norvegicus. In words: Inhibition of mPTP in energized rat liver mitochondria at 2.5 to 10 uM after 5 mins in presence of succinate by spectrophotometric analysis.

For the molecule `CS(=O)(=O)[O-].O=C(/C=C/c1ccc(O)c(O)c1)NCCCCCC[P+](c1ccccc1)(c1ccccc1)c1ccccc1`, the Activity result in the data set with Liver [1] was “Dose-dependent effect”; in the data set with Liver [2] it was “Dose-dependent effect”; with Liver [4] it was “Dose-dependent effect”; in the data set with Liver [6], “Dose-dependent effect”; in the data set with Liver [8] it was “Dose-dependent effect”; in data set [9], 0.164 V. For the same molecule, the Activity was 0.396 V in data set [10]; “Dose-dependent effect” in the data set with Liver [14]; “Dose-dependent effect” with Liver [16]; “Dose-dependent effect” in the data set on Liver [18]; “Dose-dependent effect” in the data set on Liver [19]; “Dose-dependent effect” with Liver [20]. In addition, in the data set with Liver [21], the Activity result is “Dose-dependent effect”. Further, the IC50 – broadly, the concentration that inhibits the measured activity by half – in data set [3] amounted to 30.5 µM; in [12], 29.5 µM; in data set [15], 4.1 µM. Further, the inhibition entry (in data set [5]; with Liver [11]) was “Active” in each case. In addition, the Drug uptake with Liver [7] is 2.5 mM; in the data set with Liver [13], 1.8 µM. In addition, the Ratio in the data set on Liver [17] stood at 2500.

In the case of `O=C(O)/C=C/c1ccc(O)c(O)c1` [CAFFEIC ACID], the results for the IC50 in [3], in data set [12] and in data set [15] were 17.9 µM, 18.1 µM and 3.4 µM, respectively. This molecule showed an Activity in [9] of 0.168 V.

For the molecule `CS(=O)(=O)[O-].O=C(/C=C/c1cc(O)c(O)c(O)c1)NCCCCCCCC[P+](c1ccccc1)(c1ccccc1)c1ccccc1`, the Activity result in the data set with Liver [1] is “Dose-dependent effect”; with Liver [2], “Dose-dependent effect”; in the data set on Liver [4], “Dose-dependent effect”; with Liver [6], “Dose-dependent effect”; in the data set with Liver [8] it was “Dose-dependent effect”; in [9], 0.046 V. For the same molecule, the Activity with Liver [22] is 25 mV; in data set [10], 0.423 V; with Liver [14] it was “Dose-dependent effect”; in the data set on Liver [16] it was “Dose-dependent effect”; in data set [24] it was “Non-Toxic”; in the data set with Liver [18], “Dose-dependent effect”. Besides, the Activity entry with Liver [19], with Liver [20] and with Liver [21] was “Dose-dependent effect” in each case. In addition, the IC50 was 8.7 µM in data set [3], 14.7 µM in data set [12] and 2.3 µM in data set [15]. Further, the values for the Drug uptake with Liver [7] and with Liver [13] were 4.5 mM and 1 µM, respectively. Further, the inhibition result in the data set with Liver [23] and in the data set filed under Rattus norvegicus was “Active” in each case. The Ratio with Liver [17] was found to be 3900.

As for `CS(=O)(=O)[O-].O=C(/C=C/c1ccc(O)c(O)c1)NCC[P+](c1ccccc1)(c1ccccc1)c1ccccc1`, the Activity entry was “Dose-dependent effect” in the data set on Liver [1]; “Dose-dependent effect” in the data set with Liver [4]; “Dose-dependent effect” in the data set with Liver [6]; “Dose-dependent effect” with Liver [8]; 0.166 V in data set [9]; 0.572 V in data set [10]. Also, the Activity entry in the data set on Liver [14], in the data set on Liver [16], in the data set on Liver [18], in the data set with Liver [19], with Liver [20] and in the data set with Liver [21] was “Dose-dependent effect” throughout. Besides, the IC50 was found to be 33.3 µM in data set [3], 35.4 µM in data set [12] and 4.5 µM in data set [15]. Besides, the Drug uptake in the data set with Liver [7] worked out at 1.5 mM; in the data set on Liver [13] it was 3.7 µM. Also, in the data set on Liver [23], the inhibition entry is “Active”. Besides, the Ratio with Liver [17] was 600.

Regarding `O=C(O)CN(CCN(CC(=O)O)CC(=O)O)CC(=O)O`, in [5], the inhibition result was “Active”.

For the molecule `CS(=O)(=O)[O-].O=C(/C=C/c1ccc(O)c(O)c1)NCCCCCCCC[P+](c1ccccc1)(c1ccccc1)c1ccccc1`, the Activity entry with Liver [1] was “Dose-dependent effect”; with Liver [2], “Dose-dependent effect”; in the data set with Liver [4] it was “Dose-dependent effect”; in the data set on Liver [6] it was “Dose-dependent effect”; in the data set on Liver [8] it was “Dose-dependent effect”; in data set [9], 0.17 V. Besides, the Activity was 10 mV in the data set on Liver [22]; 0.345 V in [10]; “Dose-dependent effect” with Liver [14]; “Dose-dependent effect” with Liver [16]; “Non-Toxic” in data set [24]; “Dose-dependent effect” with Liver [18]. Besides, the Activity entry in the data set on Liver [19], in the data set on Liver [20] and in the data set on Liver [21] was “Dose-dependent effect” in each case. For the same molecule, the IC50 in data set [3] amounted to 27.9 µM; in data set [12], 28 µM; in [15], 2.8 µM. The Drug uptake in the data set with Liver [7] came out at 5.7 mM; in the data set on Liver [13] it was 1.2 µM. For the same molecule, the Ratio in the data set with Liver [17] was 5100. Besides, the inhibition result in the data set listed under Rattus norvegicus was “Active”.

Values taken from ChEMBL document CHEMBL4038331 (J Med Chem, 2017).
